For series [1], the system named is Jurkat. The experiment in a line: Cytotoxicity against in human Jurkat cells after 18 hrs by MTT assay. Type of series: cell-based. A digest of the protocol:
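Jurkat cells, maintained in RPMI 1640 with 10% FBS at 37 °C under 5% CO2, were treated at 4 × 10^6 cells per 1 mL serum-free RPMI 1640 with probe (4 µM) at 37 °C for 18 h. Viability was read by MTT assay.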
Background: Tetrazolium dyes change colour on reduction, which living cells bring about.

Series [2] addresses Peptidyl-prolyl cis-trans isomerase FKBP1A (Homo sapiens) (UniProt P62942). Put plainly: Binding affinity to human FKBP12 in Jurkat cells at 11 uM after 24 hrs using anti-human FKBP12 antibody. Type of series: cell-based. The note with it: 4 uM, in the assay text read “at 4 uM after 18 hrs” for “at 11 uM after 24 hrs”.
The target in series [3] is Carbonic anhydrase 2 (Mus musculus) (UniProt P00920). Put plainly: Binding affinity to endogenously expressed carbonic anhydrase2 in Slc:ICR mouse using syreptavidin-horseradish peroxidase conjugate by Western blot analysis. The essentials:
(§1)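 Male SPF Slc:ICR mice, 8 weeks old, received the biotin probe intravenously (100 µM in 0.5 mL PBS), and tail-vein blood was drawn at 4, 8 and 20 h. For ex vivo runs, EDTA-treated whole blood was diluted two-fold in PBS and held with 5 µM probe, ±500 µM EZA, at 35 °C for 20 h. Lysis used NP-40 buffer with 0.5 mM EZA, followed by 15% SDS-PAGE and PVDF blotting. Biotin was detected with SAv-HRP chemiluminescence; the membrane was reprobed with anti-mouse CAII plus anti-goat IgG-HRP.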
For orientation: Immunoblotting shows a protein as a band on a membrane.

Series [4] has the same target. The experiment in a line: Binding affinity to endogenously expressed carbonic anhydrase2 in Slc:ICR mouse using anti-mouse CA2 antibody by Western blot analysis. The essentials:
as §1

Series [5] is described as follows: Toxicity in human RBC assessed as hemolysis. Conditions: erythrocyte. The class given is cell-based.
In series [6] the target is Carbonic anhydrase 2 (Homo sapiens) (UniProt P00918). The experiment in a line: Binding affinity to human 7-diethylaminocoumarin labelled carbonic anhydrase2 after 48 hrs by SDS-PAGE/fluorescence gel imaging. A digest of the protocol: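 Purified human CAII (40 µM) was incubated with the Dc-tosyl reagent (80 µM) in 50 mM HEPES, pH 7.2, at 37 °C. Control reactions held EZA (400 µM) or GSH (10 mM). Samples were resolved by SDS-PAGE, read by in-gel fluorescence imaging, then stained with CBB.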

For series [7] the target is unchanged. The experiment in a line: Activity at human carbonic anhydrase2 assessed as hydrolysis of p- nitrophenyl acetate.

Active and inactive are the calls of the source. The calls are words filed in the database; no cut-off is given here.

Chain of Peptidyl-prolyl cis-trans isomerase FKBP1A (Homo sapiens) (P62942 whole entry): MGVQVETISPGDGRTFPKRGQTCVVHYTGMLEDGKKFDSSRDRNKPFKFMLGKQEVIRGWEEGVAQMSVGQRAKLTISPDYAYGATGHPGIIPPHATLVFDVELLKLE

As for `CCC(C)(C)C(=O)C(=O)N1CCCC[C@H]1C(=O)O[C@H](CCc1ccc(OC)c(OC)c1)c1cccc(OCC(=O)NCCNC(=O)c2cccc(S(=O)(=O)OCCOCCOCCNC(=O)CCCC[C@@H]3SC[C@@H]4NC(=O)N[C@@H]43)c2)c1`, in series [1], the Activity entry is on record as “Non-toxic”. Also, the result in series [2] was Active.
As to `O=C(CCCC[C@@H]1SC[C@@H]2NC(=O)N[C@@H]21)NCCOCCOCCOS(=O)(=O)c1cccc(C(=O)NCCCCCNC(=O)c2ccccc2)c1`, the outcome in series [3] and in series [4] was inactive.
For `NS(=O)(=O)c1ccc(C(=O)NCCCCCNC(=O)c2cccc(S(=O)(=O)OCCOCCOCCNC(=O)CCCC[C@@H]3SC[C@@H]4NC(=O)N[C@@H]43)c2)cc1`, the result in series [3] and in series [4] was Active.
For the molecule `CCN(CC)c1ccc2cc(C(=O)NCCOCCOS(=O)(=O)c3cccc(C(=O)NCCCCCNC(=O)c4ccc(S(N)(=O)=O)cc4)c3)c(=O)oc2c1`, the Activity entry is “Non-toxic” in series [5] and 75% in series [6]. Moreover, the 1/Km in series [7] stood at 2.38 ×10² /M.

For the origin of these results see ChEMBL document CHEMBL1212715, “Ligand-directed tosyl chemistry for protein labeling in vivo” (Nat Chem Biol, 2009).
